Reference: ChEMBL document CHEMBL1649230, “Aryl rhodanines specifically inhibit staphylococcal and enterococcal biofilm formation” (Antimicrob Agents Chemother, 2009)

Experiments:
Staphylococcus aureus [1] = assay: Antimicrobial activity against Staphylococcus aureus ATCC 35556 assessed as inhibition of bacterial biofilm formation after 18 hrs by broth microdilution method in presence of 10 ug/ml fibrinogen; assay type: functional
In short: (§1)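 Polystyrene 96-well wells precoated with 100 μl fibronectin or fibrinogen (0–20 μg protein/ml) for 24 h at 4°C. Wells then washed with sterile water. The standard MBIC biofilm assay followed: 0.5× TSB with 1% glucose, 2% DMSO, 18 h at 37°C, crystal violet read at OD600.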

Staphylococcus aureus [2] = assay: Antimicrobial activity against Staphylococcus aureus ATCC 35556 assessed as inhibition of bacterial biofilm formation after 18 hrs by broth microdilution method in presence of 1 ug/ml fibronectin; assay type: functional; in short: as §1
[3] = test system: Staphylococcus epidermidis; assay: Antimicrobial activity against coagulase-negative Staphylococcus epidermidis isolate WTBF-48 assessed as inhibition of bacterial biofilm after 18 hrs by broth microdilution method; assay type: functional
In short: (§2)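 Static biofilm in tissue culture-treated polystyrene 96-well plates in 0.5× TSB with 1% glucose. Overnight culture diluted 1:100 gives about 5 × 10^6 cells/well. Compound 2-fold series, final 0.2–100 μM, 2% DMSO. Incubated 18 h at 37°C. Washed, heat-fixed 60°C for 60 min, stained with 0.06% crystal violet, read at OD600. MBIC is the lowest concentration giving ≥80% inhibition versus untreated. Geometric mean of ≥3 independent experiments.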

Staphylococcus aureus [4] = assay: Antimicrobial activity against Staphylococcus aureus ATCC 35556 assessed as inhibition of bacterial biofilm formation after 18 hrs by broth microdilution method in presence of 2 ug/ml fibrinogen; assay type: functional; in short: as §1
Enterococcus gallinarum = assay: Antimicrobial activity against vancomycin-resistant Enterococcus gallinarum isolate 2392 on medical grade silicone disk assessed as inhibition of bacterial biofilm after 18 hrs by broth microdilution method; assay type: functional
In short: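 Medical-grade silicone disks glued to 24-well plate bottoms. Compound added to a 1:100 overnight-culture inoculum (0.5× TSB, 1% glucose) at 2% DMSO final; ≥3 wells each, ~18 h at 37°C. Washed with water, heat-fixed 60°C 60 min, stained with 0.06% crystal violet, eluted with 30% acetic acid, OD600 read. Repeated ≥3 times.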

Staphylococcus aureus [5] = assay: Antimicrobial activity against community acquired Staphylococcus aureus NCTC 8325 assessed as inhibition of bacterial biofilm after 18 hrs by broth microdilution method; assay type: functional; in short: as §2
[6] = test system: Staphylococcus epidermidis; assay: Antimicrobial activity against coagulase-negative Staphylococcus epidermidis isolate WTBF-40 assessed as inhibition of bacterial biofilm after 18 hrs by broth microdilution method; assay type: functional; in short: as §2
Staphylococcus aureus [7] = assay: Antimicrobial activity against methicillin-susceptible Staphylococcus aureus on medical grade silicone disk assessed as inhibition of bacterial biofilm after 18 hrs by broth microdilution method; assay type: functional
In short: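 S. aureus ATCC 35556 biofilms were grown on autoclaved medical-grade silicone disks fixed in 24-well plates. The inoculum was a 1:100 dilution of an overnight culture in 0.5× TSB with 1% glucose, with compound at 0× to 8× MBIC and 2% DMSO final, in at least three wells. Plates were held about 18 h at 37°C, water-washed, heat-fixed at 60°C for 60 min, and stained with 0.06% CV. CV was eluted in 30% acetic acid and read at OD600, averaging three disks; runs were repeated ≥3 times.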

Staphylococcus aureus [8] = assay: Antimicrobial activity against hospital acquired methicillin-resistant Staphylococcus aureus isolate 47263 assessed as inhibition of bacterial biofilm after 18 hrs by broth microdilution method; assay type: functional
In short: (§3)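 Biofilm MBIC on tissue culture-treated polystyrene 96-well plates. Twofold dilutions, 0.2 to 100 μM final, with 2% DMSO final. Inoculum was an overnight culture diluted 1:100 (~5 × 10^6 cells/well) in 0.5× TSB plus 1% glucose, grown 18 h at 37°C. Wells washed, heat-fixed 60°C 60 min, stained with 0.06% crystal violet, OD600 read. MBIC is the lowest concentration giving ≥80% inhibition versus untreated; geometric mean of ≥3 experiments.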

Enterococcus faecium [9] = assay: Antimicrobial activity against vancomycin-resistant Enterococcus faecium isolate F1181 assessed as inhibition of bacterial biofilm after 18 hrs by broth microdilution method; assay type: functional; in short: as §3
Pseudomonas aeruginosa = assay: Antimicrobial activity against Pseudomonas aeruginosa PAO1 assessed as inhibition of bacterial biofilm after 18 hrs by broth microdilution method; assay type: functional
In short: (§4)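 Polystyrene plates with breathable lids in 1× TSB (0.25% glucose), 37°C for 18 h. Biofilms form at the air-liquid interface. Stained with crystal violet, dye eluted with 30% acetic acid, OD read. Compound 2-fold series, final 0.2–100 μM in 2% DMSO. MBIC taken at ≥80% inhibition versus untreated. Geometric mean of ≥3 experiments.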

Staphylococcus aureus [10] = assay: Antimicrobial activity against community acquired community-acquired Staphylococcus aureus MW2 assessed as inhibition of bacterial biofilm after 18 hrs by broth microdilution method; assay type: functional; in short: as §3
Staphylococcus aureus [11] = assay: Antimicrobial activity against community acquired methicillin-susceptible Staphylococcus aureus assessed as inhibition of bacterial biofilm after 18 hrs by broth microdilution method; assay type: functional; in short: as §2
Staphylococcus aureus [12] = assay: Antimicrobial activity against Staphylococcus aureus ATCC 35556 assessed as inhibition of bacterial biofilm formation after 18 hrs by broth microdilution method in presence of 5 ug/ml fibrinogen; assay type: functional; in short: as §1
Enterococcus faecium [13] = assay: Antimicrobial activity against vancomycin-resistant Enterococcus faecium isolate 1401 assessed as inhibition of bacterial biofilm after 18 hrs by broth microdilution method; assay type: functional; in short: as §3
Staphylococcus aureus [14] = assay: Antimicrobial activity against Staphylococcus aureus ATCC 35556 assessed as inhibition of bacterial biofilm formation after 18 hrs by broth microdilution method in presence of 2 ug/ml fibronectin; assay type: functional; in short: as §1
Staphylococcus aureus [15] = assay: Antimicrobial activity against community acquired methicillin-resistant Staphylococcus aureus isolate 23542 assessed as inhibition of bacterial biofilm after 18 hrs by broth microdilution method; assay type: functional; in short: as §3
Enterococcus faecalis [16] = assay: Antimicrobial activity against Enterococcus faecalis isolate F177 on medical grade silicone disk assessed as inhibition of bacterial biofilm after 18 hrs by broth microdilution method
[17] = test system: Staphylococcus epidermidis; assay: Antimicrobial activity against Staphylococcus epidermidis O-47 assessed as inhibition of bacterial biofilm after 18 hrs by broth microdilution method; assay type: functional; in short: as §2
Staphylococcus aureus [18] = assay: Antimicrobial activity against hospital acquired methicillin-resistant Staphylococcus aureus isolate 58336 assessed as inhibition of bacterial biofilm after 18 hrs by broth microdilution method; assay type: functional; in short: as §3
Escherichia coli = assay: Antimicrobial activity against Escherichia coli ATCC 25922 assessed as inhibition of bacterial biofilm after 18 hrs by broth microdilution method; assay type: functional; in short: as §4
Enterococcus faecalis [19] = assay: Antimicrobial activity against vancomycin-resistant Enterococcus faecalis ATCC 51299 assessed as inhibition of bacterial biofilm after 18 hrs by broth microdilution method; assay type: functional; in short: as §3
[20] = test system: Staphylococcus epidermidis; assay: Antimicrobial activity against coagulase-negative Staphylococcus epidermidis isolate WTBF-46 assessed as inhibition of bacterial biofilm after 18 hrs by broth microdilution method; assay type: functional; in short: as §2
Staphylococcus aureus [21] = assay: Antimicrobial activity against Staphylococcus aureus ATCC 35556 assessed as inhibition of bacterial biofilm formation after 18 hrs by broth microdilution method in presence of 10 ug/ml fibronectin; assay type: functional; in short: as §1
Staphylococcus aureus [22] = assay: Antimicrobial activity against community acquired methicillin-resistant Staphylococcus aureus isolate 49404 assessed as inhibition of bacterial biofilm after 18 hrs by broth microdilution method; assay type: functional; in short: as §3
Staphylococcus aureus [23] = assay: Antimicrobial activity against community acquired methicillin-resistant Staphylococcus aureus isolate 38230 assessed as inhibition of bacterial biofilm after 18 hrs by broth microdilution method; assay type: functional; in short: as §3
Staphylococcus aureus [24] = assay: Antimicrobial activity against community acquired methicillin-resistant Staphylococcus aureus isolate 44081 assessed as inhibition of bacterial biofilm after 18 hrs by broth microdilution method; assay type: functional; in short: as §3

| SMILES | MBIC (Staphylococcus aureus [1]) | MBIC (Staphylococcus aureus [2]) | MBIC [3] | MBIC (Staphylococcus aureus [4]) | MBIC90 (Enterococcus gallinarum) | MBIC (Staphylococcus aureus [5]) | MBIC [6] | MBIC90 (Staphylococcus aureus [7]) | MBIC (Enterococcus faecium [9]) | MBIC (Pseudomonas aeruginosa) | MBIC (Staphylococcus aureus [10]) | MBIC (Staphylococcus aureus [11]) | MBIC (Staphylococcus aureus [12]) | MBIC (Enterococcus faecium [13]) | MBIC (Staphylococcus aureus [14]) | MBIC90 (Enterococcus faecalis [16]) | MBIC [17] | MBIC (Escherichia coli) | MBIC [20] | MBIC (Staphylococcus aureus [21]) | other results |
| --- | --- | --- | --- | --- | --- | --- | --- | --- | --- | --- | --- | --- | --- | --- | --- | --- | --- | --- | --- | --- | --- |
| CCOc1cc(/C=C2\SC(=S)N(c3cccc(F)c3)C2=O)ccc1O | 6.25 µM | 6.25 µM | 50 µM | 6.25 µM | >=100 uM | 25 µM | 59.5 µM | 70.7 µM | >=100 uM | >=100 uM | 31.5 µM | 14.9 µM | 6.25 µM | >=100 uM | 6.25 µM | >=100 uM | 100 µM | >=100 uM | 59.5 µM | 6.25 µM | MBIC (Staphylococcus aureus [8]): 8.8 µM; MBIC (Staphylococcus aureus [15]): 19.8 µM; MBIC (Staphylococcus aureus [18]): 10.5 µM; MBIC (Enterococcus faecalis [19]): 25 µM |
| CCOc1cc(/C=C2\SC(=S)N(c3cccnc3)C2=O)ccc1O | 12.5 µM | 12.5 µM | 17.7 µM | 12.5 µM |  | 12.5 µM | 35.4 µM | 25 µM | >=100 uM | >=100 uM | 21 µM | 12.5 µM | 12.5 µM | 19.8 µM | 12.5 µM | 19.8 µM | 59.5 µM | >=100 uM | 25 µM | 12.5 µM | MBIC (Staphylococcus aureus [22]): 31.5 µM; MBIC (Staphylococcus aureus [23]): 19.8 µM; MBIC (Staphylococcus aureus [15]): 25 µM; MBIC (Staphylococcus aureus [24]): 25 µM; MBIC (Staphylococcus aureus [18]): 14.9 µM; MBIC (Enterococcus faecalis [19]): 8.8 µM |
| C=CCOc1cc(/C=C2\SC(=S)N(c3ccc(F)cc3)C2=O)ccc1O | 3.125 µM | 3.125 µM | 12.5 µM | 3.125 µM | 100 µM | 14.9 µM | 50 µM | 100 µM | >=100 uM | >=100 uM | 25 µM | 10.5 µM | 3.125 µM | 79.4 µM | 3.125 µM | 100 µM | 59.5 µM | >=100 uM | 70.7 µM | 3.125 µM | MBIC (Staphylococcus aureus [22]): 15.7 µM; MBIC (Staphylococcus aureus [23]): 35.4 µM; MBIC (Staphylococcus aureus [8]): 8.8 µM; MBIC (Staphylococcus aureus [24]): 39.7 µM |
| CCOc1cc(/C=C2\SC(=S)N(c3ccc(F)cc3)C2=O)ccc1O | 3.125 µM | 3.125 µM | 25 µM | 3.125 µM | >=100 uM | 25 µM | 50 µM | 79.4 µM | >=100 uM | >=100 uM | 42 µM | 14.9 µM | 3.125 µM | 100 µM | 3.125 µM | >=100 uM | 50 µM | >=100 uM | 50 µM | 6.25 µM | MBIC (Staphylococcus aureus [22]): 63 µM; MBIC (Staphylococcus aureus [23]): 50 µM; MBIC (Staphylococcus aureus [8]): 8.8 µM; MBIC (Staphylococcus aureus [15]): 31.5 µM; MBIC (Staphylococcus aureus [24]): 79.4 µM; MBIC (Staphylococcus aureus [18]): 10.5 µM; MBIC (Enterococcus faecalis [19]): 12.5 µM |
